ATG4B inh: blocks human ATG4B protease cleavage of LC3 substrate; Q9Y4P1; ATG4B cleavage of LC3-PLA2, NBD-HPC fluorescence, 1 h; inhibition, % at 8.33 µM; hit rate 0.51% among 340,000; AID 504462; in the data active = inhibition above about 40%
TPT1 inh: blocks Candida albicans tRNA 2'-phosphotransferase. recombinant caTPT1, FP RNA substrate dephosphorylation. inhibition, % at 5 µM. hit rate 0.81% among 300,000;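 active = inhibition above the mean of all tested compounds plus 3 SD, set per screening campaign, cut at about 24% in these data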;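 note: plate controls were DMSO alone for no effect and ferristatin control at 100 nM for full effect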
HNF4A DNA FP: change in binding of human HNF4 alpha to DNA | HNF4a-FITC DNA binding, fluorescence polarization, 1 h | AID 1224865 | hit rate 0.3% among 360,000 | activity change, % at 10 µM; in the data active = activity change above about 30%, passing the limit was not always enough
Target sequence (P41235 whole entry, looked up): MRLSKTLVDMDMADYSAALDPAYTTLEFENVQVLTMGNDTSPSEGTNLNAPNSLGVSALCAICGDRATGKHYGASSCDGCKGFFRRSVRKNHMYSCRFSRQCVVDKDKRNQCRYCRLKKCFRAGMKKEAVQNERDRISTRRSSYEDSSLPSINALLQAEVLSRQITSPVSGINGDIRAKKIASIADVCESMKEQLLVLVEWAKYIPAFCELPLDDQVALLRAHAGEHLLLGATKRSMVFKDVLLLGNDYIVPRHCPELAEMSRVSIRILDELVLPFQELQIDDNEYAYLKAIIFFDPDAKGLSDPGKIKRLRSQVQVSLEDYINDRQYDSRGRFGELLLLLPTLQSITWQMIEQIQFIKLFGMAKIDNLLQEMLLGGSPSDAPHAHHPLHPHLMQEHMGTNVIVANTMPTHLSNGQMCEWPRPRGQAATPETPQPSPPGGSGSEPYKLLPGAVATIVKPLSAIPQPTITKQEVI
Rpn11 block: inhibitors of human proteasome Rpn11; O00487; human 26S proteasome, Ub4-pepOG fluorescence polarization; 20S core pre-blocked with epoxomicin; inhibition, % at 20 µM; hit rate 0.59% among 360,000; AID 588493;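 active = inhibition at 20 µM, scaled to each plate's controls, above about 33%, limit read from the data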
SENP1 FRET inh: blocks the human SENP1 SUMO protease catalytic domain; AID 624204; inhibition, % at 10 µM; hit rate 0.21% among 360,000; recombinant SENP1 catalytic domain, CyPet-SUMO1-YPet FRET cleavage;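 active = inhibition at least 30% at 10 µM, raw YFP signal under a set limit, fluorescence ratio 0.5 to 1.5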;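 note: 0% = enzyme with DMSO and 100% = no enzyme wells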
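Test system: hSENP1 catalytic domain, recombinant; Amount: 20 pM final SENP1 enzyme; Medium: Tris pH 8 buffer plus EDTA, NaCl, BME, BSA, NP40, catalase; Schedule: 50 min enzyme reaction, room temperature, light-protected; Technique: FRET fluorescence in CFP and YFP emission channels; Controls: no-enzyme wells low, DMSO-plus-enzyme wells high control.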
CSN inh: inhibitors of human CSN-mediated cullin deneddylation. Q92905. Purified CSN, SCF-Nedd8-OG deneddylation, fluorescence polarization. inhibition, % at 12.5 µM. hit rate 0.38% among 360,000. AID 651999;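 active = pattern-corrected inhibition above about 35%, with an unprinted fluorescence ratio check between 0.5 and 1.5, limit read from the data, passing the limit was not always enough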;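 note: 0% = enzyme with substrate and 100% = substrate without enzyme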
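Test system: purified human Csn5 enzyme expressed in HEK293T cells. Amount: 0.24 nM enzyme. Reagent: SCFSkp2-Nedd8OG substrate at 10 nM final. Schedule: 90 min incubation of compound, enzyme and substrate at room temperature. Detection: fluorescence polarization. Read-out: % inhibition of substrate cleavage by Csn5.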
TPT1 inh confirm: TPT1 (C. albicans) inhibition, confirmation; shares compounds with TPT1 inh; recombinant caTPT1, fluorescence polarization, RNase T1 coupled; inhibition, % at 5 µM; hit rate 74% among 2,400; AID 2149;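 active = inhibition above the primary screen limit, the mean inhibition of all tested compounds plus 3 SD, cut at about 25% in these data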
RNase T1 inh: blocks Aspergillus oryzae RNase T1, a TPT1 counter-screen; RNase T1 cleavage, fluorescence polarization, 1536-well; AID 2153; shares compounds with TPT1 inh; inhibition, % at 5 µM; hit rate 83% among 2,400;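 active = inhibition above the solvent-only control well mean plus 3 SD, limit set per screening run, cut at about 23% in these data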;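 note: plate controls were DMSO wells with enzyme for no effect and wells without RNase T1 for full effect; inhibitors block cleavage so intact labeled substrate keeps polarization high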
An asterisk follows results filed as active; . = no result shown. Compounds with a hit are over-represented: about 2% of the library has one in this group of screens.

SMILES	ATG4B inh	TPT1 inh	HNF4A DNA FP	Rpn11 block	SENP1 FRET inh	CSN inh	TPT1 inh confirm	RNase T1 inh
COCCNc1nc(-c2cc(C)n(CCc3ccc(OC)cc3)c2C)cs1	5	48*	5	15	-4	8	10	16
CC(=O)C1=NOC(CNc2ncc(C(F)(F)F)cc2Cl)C1 (stereo not given)	-3	143*	4	4	-1	-7	11	11
O=C(O)CC/C(=N\Nc1ccc([N+](=O)[O-])cc1)c1ccccc1	-5	34*	11	26	-37	4	46*	59*
CC(/C=N/n1c(-c2n[nH]c3c2CCC3)n[nH]c1=S)=C\c1ccco1	-5	33*	-1	1	-1	4	4	9
CN(Cc1ccccc1)C(=O)c1ccc(NC(=O)Cc2ccc(NC(=O)C3CCCN(C(=O)CCc4ccccc4)C3)cc2)cc1 (stereo not given)	-20	.	-1	10	0	6	.	.
CC(C)c1ccc(-c2cc(C(=O)N3CCOCC3)c3cc(Br)ccc3n2)cc1	-5	-3	6	-16	1	6	.	.
COc1cc(/C=C(\C#N)c2nc3ccccc3[nH]2)cc(OC)c1O	-22	137*	104	.	-26	157	133*	124*
COc1cc(/C=C2/C(=O)CNC2=O)ccc1O	-7	30*	3	22	1	12	55*	77*
Cc1c(CC(=O)O)c(=O)oc2c(C)c(OCc3ccc(F)cc3F)ccc12	0	-5	-4	12	-1	-2	.	.
COc1ccc(N2C(=O)N[C@@H](Cc3ccccc3)C2=O)cc1OC	2	-1	-2	2	2	2	.	.
Cc1noc(C)c1CCC(=O)Nc1cc(C(=O)O)ccc1Cl	.	.	0	-4	2	-5	.	.
Cc1ccc2nc3sc(C(=O)N4CCCc5ccccc54)c(N)c3cc2c1	34	38*	39*	.	70	0	56*	64*
O=C(Cc1cccs1)N(Cc1ccco1)C1(C(=O)NC2CCCCC2)CCCCC1	-3	-2	5	1	2	-2	.	.
Cc1nc2ccccc2c(=O)n1/N=C/c1ccc2ccccc2c1O	-7	54*	1	4	-33	7	26*	35*
Cc1cc(NC(=O)CSc2nc(C)c(C)n2CC(C)C)no1	0	.	-3	-5	-4	-4	.	.
O=C(CCCN1C(=O)/C(=C\c2cccs2)SC1=S)Nc1ccc(O)cc1C(=O)O	11	1	6	6	-2	4	.	.
CC(C)(CNC(=O)c1ccc(NS(=O)(=O)c2ccc(Br)cc2)cc1)N1CCOCC1	7	-2	3	1	3	5	.	.
CC(C)(C)OC(=O)NCCCCCNC(=O)c1ncn(Cc2ccccc2)c1C(=O)NCCCCCNC(=O)OC(C)(C)C	-15	.	0	10	0	1	.	.
CC(=O)Nc1ccc(S(=O)(=O)NN=CCCc2ccccc2)cc1	-5	.	3	-5	2	-3	.	.
CCN1CC2=C(OC(N)=C(C#N)C2c2cccs2)/C(=C\c2cccs2)C1 (stereo not given)	-5	26*	5	.	-34	10	14	21
COc1ccccc1NS(=O)(=O)c1cc([N+](=O)[O-])ccc1N/N=C/c1c(C)[nH]c2ccccc12	15	101*	57*	.	0	26	104*	107*
Cc1c(C(=O)N/N=C/c2ccc(-c3ccccc3[N+](=O)[O-])o2)sc(N)c1C#N	-6	7	-3	-11	-17	-4	.	.
CCN(CC)CCC(=O)Nc1cccc2c1C(=O)c1ccccc1C2=O	3	-12	-100	-105	62*	-56	.	.
COc1ccc(-c2ccc3c(N)c(C(=O)c4ccc(OC)c(OC)c4)sc3n2)cc1	0	54*	21	32	-22	5	60*	70*
COc1ccc(C)cc1Nc1n[n+](-c2ccccc2)c(-c2cc([N+](=O)[O-])cc(OC)c2O)s1	4	24*	207	.	43*	73	120*	120*

Assay outcomes from PubChem BioAssay.
